According to ChEMBL document CHEMBL3593239, “PABA/NO lead optimization: Improved targeting of cytotoxicity to glutathione S-transferase P1-overexpressing cancer cells” (Bioorg Med Chem, 2015):
Calls of active or inactive are those of the source. The calls are words filed in the database; no cut-off is given here.

Assays:
[1] = Drug level in phosphate buffer treated with (Z)-3,3-dimethyl-1-(5-(4-(methylamino)benzoyloxy)-2,4-dinitrophenoxy)triaz-1-ene 2-oxide at 1 uM at pH 7.4 at 37 degC after 1 to 30 mins by LC/MS-MS analysis; assay type: physicochemical; conditions: pH 7.4, 1 µM
[2] = molecular target: T1, Glutathione S-transferase A1 (Homo sapiens, UniProt P08263); experiment: (§1) Drug level in phosphate buffer assessed as GSTA1 (unknown origin)-mediated compound formation from nitric oxide retained pathway treated with (Z)-1-(4-cyano-5-(4-(methylamino)benzoyloxy)-2-nitrophenoxy)-3,3-dimethyltriaz-1-ene 2-oxide at 1 uM at pH 7.4 at 37 degC after 30 mins by LC-MS/MS analysis in presence of GSH; assay type: ADME; conditions: pH 7.4, 0.5 h
T1 sequence (P08263 whole entry): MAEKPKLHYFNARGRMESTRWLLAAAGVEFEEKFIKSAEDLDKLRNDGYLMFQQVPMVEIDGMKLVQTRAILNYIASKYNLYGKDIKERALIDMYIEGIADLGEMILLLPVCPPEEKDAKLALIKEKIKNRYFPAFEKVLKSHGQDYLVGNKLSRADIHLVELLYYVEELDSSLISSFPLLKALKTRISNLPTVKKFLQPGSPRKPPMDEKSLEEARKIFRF
Procedure, shortened: (§2)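 Products analysed by LC–MS. The ratio is the NO-release-pathway product over the NO-retained-pathway phenolic product.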

[3] = Drug level in phosphate buffer treated with (Z)-1-(4-cyano-5-(4-(methylamino)benzoyloxy)-2-nitrophenoxy)-3,3-dimethyltriaz-1-ene 2-oxide at 1 uM at pH 7.4 at 37 degC after 30 secs by LC-MS analysis in presence of GSH; assay type: physicochemical; conditions: pH 7.4, 0.5 min
[4] = molecular target: T2, Glutathione S-transferase P (Homo sapiens, UniProt P09211); experiment: Prodrug conversion in phosphate buffer assessed as GSTP1 (unknown origin)-mediated nitric oxide release at 1 uM at pH 7.4 at 37 degC after 1 to 30 mins by LC/MS-MS analysis; assay type: ADME; conditions: pH 7.4, 1 µM
Procedure, shortened: (§3)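 Test compound at 1 µM reacted with 4 mM GSH containing 4 nM GSTP1 in 0.1 M phosphate, pH 7.4, at 37 °C. Products identified by LC–MS traces taken at 60 s and 30 min.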

[5] = Stability of the compound in phosphate buffer assessed as pseudo-first order rate constant at pH 7.4 at 37 degC by HPLC trapping method in presence of GSH; assay type: physicochemical
[6] = molecular target: T1, Glutathione S-transferase A1; experiment: Drug metabolism in phosphate buffer assessed as ratio of GSTA1 (unknown origin)-mediated (S)-2-amino-5-((R)-1-(carboxymethylamino)-3-(5-hydroxy-2,4-dinitrophenylthio)-1-oxopropan-2-ylamino)-5-oxopentanoic acid formation from nitric oxide release pathway to GSTA1 (unknown origin)-mediated (Z)-1-(5-hydroxy-2,4-dinitrophenoxy)-3,3-dimethyltriaz-1-ene 2-oxide formation from nitric oxide retained pathway at 1 uM at pH 7.4 at 37 degC after 30 mins by LC-MS/MS analysis in presence of GSH; assay type: ADME; conditions: pH 7.4, 0.5 h
Procedure, shortened: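 GSTA1 (4 nM)-catalysed reaction of 1 µM compound with 4 mM GSH in 0.1 M phosphate buffer, pH 7.4, 37 °C. Products analysed by LC–MS. Value is the ratio of the NO-release-pathway product to the NO-retained-pathway phenol product.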

[7] = Half life of the compound in phosphate buffer at 1 uM at pH 7.4 at 37 degC by HPLC trapping method; assay type: ADME
Procedure, shortened: (§4)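 Hydrolysis of compound at 1 µM final in 0.1 M phosphate buffer, pH 7.4, with 0.1% DMSO, run separately at 25 °C and 37 °C. Decomposition followed by HPLC, with products confirmed by LC–MS/MS. First-order rate constants were derived by initial-rate analysis.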

[8] = Half life of the compound in phosphate buffer at 1 uM at pH 7.4 at 25 degC by HPLC trapping method; assay type: ADME; procedure, shortened: as §4
[9] = Stability of the compound in phosphate buffer assessed as first-order initial rate constant for hydrolysis at pH 7.4 at 25 degC by HPLC trapping method; assay type: physicochemical
[10] = Stability of the compound in phosphate buffer assessed as first-order initial rate constant for hydrolysis at pH 7.4 at 37 degC by HPLC trapping method; assay type: physicochemical
[11] = Drug level in phosphate buffer treated with (Z)-1-(2-cyano-5-(4-(methylamino)benzoyloxy)-4-nitrophenoxy)-3,3-dimethyltriaz-1-ene 2-oxide at 1 uM at pH 7.4 at 37 degC after 30 secs by LC-MS analysis in presence of GSH; assay type: physicochemical; conditions: pH 7.4, 0.5 min
[12] = molecular target: T2, Glutathione S-transferase P; experiment: Drug level in phosphate buffer assessed as GSTP1 (unknown origin)-mediated compound formation treated with (Z)-1-(2-cyano-5-(4-(methylamino)benzoyloxy)-4-nitrophenoxy)-3,3-dimethyltriaz-1-ene 2-oxide at 1 uM at pH 7.4 at 37 degC after 5 to 30 mins by LC-MS/MS analysis in presence of GSH; assay type: ADME; conditions: pH 7.4, 1 µM; procedure, shortened: as §3
[13] = molecular target: T1, Glutathione S-transferase A1; experiment: (§5) Drug level in phosphate buffer assessed as GSTA1 (unknown origin)-mediated compound formation from nitric oxide retained pathway treated with (Z)-1-(2-cyano-5-(4-(methylamino)benzoyloxy)-4-nitrophenoxy)-3,3-dimethyltriaz-1-ene 2-oxide at 1 uM at pH 7.4 at 37 degC after 30 mins by LC-MS/MS analysis in presence of GSH; assay type: ADME; conditions: pH 7.4, 0.5 h; procedure, shortened: as §2
[14] = Drug level in phosphate buffer treated with (Z)-1-(4-cyano-5-(4-(methylamino)benzoyloxy)-2-nitrophenoxy)-3,3-dimethyltriaz-1-ene 2-oxide at 1 uM at pH 7.4 at 37 degC measured for 30 mins by LC-MS/MS analysis in presence of GSH; assay type: physicochemical; conditions: pH 7.4, 0.5 h
[15] = Drug level in phosphate buffer treated with (Z)-3,3-dimethyl-1-(5-(4-(methylamino)benzoyloxy)-2,4-dinitrophenoxy)triaz-1-ene 2-oxide at 1 uM at pH 7.4 at 37 degC by HPLC trapping method; assay type: physicochemical; conditions: pH 7.4, 1 µM
[16] = molecular target: T1, Glutathione S-transferase A1; experiment: (§6) Drug level in phosphate buffer assessed as GSTA1 (unknown origin)-mediated compound formation from nitric oxide retained pathway treated with (Z)-3,3-dimethyl-1-(5-(4-(methylamino)benzoyloxy)-2,4-dinitrophenoxy)triaz-1-ene 2-oxide at 1 uM at pH 7.4 at 37 degC after 30 mins by LC-MS/MS analysis in presence of GSH; assay type: ADME; conditions: pH 7.4, 0.5 h; procedure, shortened: as §2
[17] = Drug level in phosphate buffer treated with (Z)-3,3-dimethyl-1-(5-(4-(methylamino)benzoyloxy)-2,4-dinitrophenoxy)triaz-1-ene 2-oxide at 1 uM at pH 7.4 at 37 degC by HPLC trapping method in presence of GSH; assay type: physicochemical; conditions: pH 7.4, 1 µM
[18] = Drug level in phosphate buffer treated with (Z)-3,3-dimethyl-1-(5-(4-(methylamino)benzoyloxy)-2,4-dinitrophenoxy)triaz-1-ene 2-oxide at 1 uM at pH 7.4 at 25 degC by HPLC trapping method; assay type: physicochemical; conditions: pH 7.4, 1 µM
[19] = molecular target: T1, Glutathione S-transferase A1; experiment: as §5, with “release” for “retained”; assay type: ADME; conditions: pH 7.4, 0.5 h; procedure, shortened: as §2
[20] = molecular target: T1, Glutathione S-transferase A1; experiment: as §1, with “release” for “retained”; assay type: ADME; conditions: pH 7.4, 0.5 h; procedure, shortened: as §2
[21] = molecular target: T1, Glutathione S-transferase A1; experiment: as §6, with “release” for “retained”; assay type: ADME; conditions: pH 7.4, 0.5 h; procedure, shortened: as §2
HL-60 [22] = experiment: Induction of apoptosis in human HL60 cells assessed as activation of caspase 8 at >10 uM after 24 hrs by Western blot analysis; assay type: functional, cell-based
HL-60 [23] = experiment: Cytotoxicity against human HL60 cells assessed as growth inhibition after 72 hrs by MTT assay; assay type: functional, cell-based; conditions: HL-60, 72 h
Procedure, shortened: (§7)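 HL-60 and U937 cells from ATCC, grown per supplier protocol, seeded and exposed to increasing concentrations for 72 h. Viability was read with a Promega assay run per the manufacturer's protocol. Six repeats per concentration, three independent experiments. IC50 derived by curve fitting.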

U-937 = experiment: Cytotoxicity against human U937 cells assessed as growth inhibition after 72 hrs by MTT assay; assay type: functional, cell-based; conditions: U-937, 72 h; procedure, shortened: as §7
[24] = molecular target: T1, Glutathione S-transferase A1; experiment: Drug metabolism in phosphate buffer assessed as ratio of GSTA1 (unknown origin)-mediated (S)-2-amino-5-((R)-1-(carboxymethylamino)-3-(2-cyano-5-hydroxy-4-nitrophenylthio)-1-oxopropan-2-ylamino)-5-oxopentanoic acid formation from nitric oxide release pathway to GSTA1 (unknown origin)-mediated (Z)-1-(2-cyano-5-hydroxy-4-nitrophenoxy)-3,3-dimethyltriaz-1-ene 2-oxide formation from nitric oxide retained pathway at 1 uM at pH 7.4 at 37 degC after 30 mins by LC-MS/MS analysis in presence of GSH; assay type: ADME; conditions: pH 7.4, 0.5 h; procedure, shortened: as §2
HL-60 [25] = experiment: Induction of apoptosis in human HL60 cells assessed as activation of caspase 7 at >10 uM after 24 hrs by Western blot analysis; assay type: functional, cell-based
HL-60 [26] = experiment: Induction of SAPK/JNK phosphorylation in human HL-60 cells at 5 to 20 uM after 24 hrs by Western blot analysis
[27] = molecular target: T2, Glutathione S-transferase P; experiment: Drug metabolism in phosphate buffer assessed as formation of GSTP1 (unknown origin)-mediated (Z)-1-(5-((R)-2-((S)-4-amino-4-carboxybutanamido)-3-(carboxymethylamino)-3-oxopropylthio)-2-cyano-4-nitrophenoxy)-3,3-dimethyltriaz-1-ene 2-oxide at 1 uM at pH 7.4 at 37 degC after 5 to 30 mins by LC-MS/MS analysis in presence of GSH; assay type: ADME; conditions: pH 7.4, 1 µM; procedure, shortened: as §3
HL-60 [28] = experiment: Induction of apoptosis in human HL60 cells assessed as cleavage of PARP at >10 uM after 24 hrs by Western blot analysis; assay type: functional, cell-based
[29] = molecular target: T2, Glutathione S-transferase P; experiment: Drug level in phosphate buffer assessed as GSTP1 (unknown origin)-mediated compound formation treated with (Z)-1-(4-cyano-5-(4-(methylamino)benzoyloxy)-2-nitrophenoxy)-3,3-dimethyltriaz-1-ene 2-oxide at 1 uM at pH 7.4 at 37 degC after 1 to 30 mins by LC-MS/MS analysis in presence of GSH; assay type: ADME; conditions: pH 7.4, 1 µM; procedure, shortened: as §3

T2 sequence (P09211 whole entry): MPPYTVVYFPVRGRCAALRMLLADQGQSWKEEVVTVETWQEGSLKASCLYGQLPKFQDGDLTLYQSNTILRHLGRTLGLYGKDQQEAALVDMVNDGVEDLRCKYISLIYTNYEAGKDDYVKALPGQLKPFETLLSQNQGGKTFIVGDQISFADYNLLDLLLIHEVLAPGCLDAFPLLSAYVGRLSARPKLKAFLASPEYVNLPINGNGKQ

N[C@@H](CCC(=O)N[C@@H](CSc1cc(SC[C@H](NC(=O)CC[C@H](N)C(=O)O)C(=O)NCC(=O)O)c([N+](=O)[O-])cc1[N+](=O)[O-])C(=O)NCC(=O)O)C(=O)O
Drug metabolism [1]: metabolite_detected

CN(C)/[N+]([O-])=N/Oc1cc(O)c(C#N)cc1[N+](=O)[O-]
Drug metabolism [2]: metabolite_detected | Drug metabolism [3]: metabolite_detected

CNc1ccc(C(=O)Oc2cc(O/N=[N+](\[O-])N(C)C)c([N+](=O)[O-])cc2[N+](=O)[O-])cc1
Drug metabolism [4]: metabolite_detected | K [5]: 11.8 ×10⁻³ /s | Ratio [6]: 3 | half-life at 1 µM [7]: 0.333 h | half-life at 1 µM [8]: 2 h | K [9]: 9.6 ×10⁻⁵ /s | K [10]: 5.7 ×10⁻⁴ /s

CN(C)/[N+]([O-])=N/Oc1cc(SC[C@H](NC(=O)CC[C@H](N)C(=O)O)C(=O)NCC(=O)O)c([N+](=O)[O-])cc1C#N
Drug metabolism [11]: metabolite_detected | Drug metabolism [12]: metabolite_detected

CN(C)/[N+]([O-])=N/Oc1cc(O)c([N+](=O)[O-])cc1C#N
Drug metabolism [11]: metabolite_detected | Drug metabolism [13]: metabolite_detected

CNc1ccc(C(=O)SC[C@H](NC(=O)CC[C@H](N)C(=O)O)C(=O)NCC(=O)O)cc1
Drug metabolism [1]: metabolite_detected | Drug metabolism [11]: metabolite_detected | Drug metabolism [3]: metabolite_detected | Drug metabolism [14]: metabolite_detected

CN(C)/[N+]([O-])=N\Oc1cc(O)c([N+](=O)[O-])cc1[N+](=O)[O-]
Drug metabolism [15]: metabolite_detected | Drug metabolism [1]: metabolite_detected | Drug metabolism [16]: metabolite_detected | Drug metabolism [17]: metabolite_detected

CNc1ccc(C(=O)O)cc1
Drug metabolism [1]: metabolite_detected | Drug metabolism [11]: metabolite_detected | Drug metabolism [18]: metabolite_detected

N#Cc1cc([N+](=O)[O-])c(O)cc1SC[C@H](NC(=O)CC[C@H](N)C(=O)O)C(=O)NCC(=O)O
Drug metabolism [19]: metabolite_detected

CN(C)/[N+]([O-])=N/Oc1cc(SC[C@H](NC(=O)CC[C@H](N)C(=O)O)C(=O)NCC(=O)O)c([N+](=O)[O-])cc1[N+](=O)[O-]
Drug metabolism [17]: metabolite_detected

CNc1ccc(C(=O)Oc2cc(SC[C@H](NC(=O)CC[C@H](N)C(=O)O)C(=O)NCC(=O)O)c([N+](=O)[O-])cc2[N+](=O)[O-])cc1
Drug metabolism [1]: metabolite_detected | Drug metabolism [17]: metabolite_detected

N#Cc1cc([N+](=O)[O-])c(SC[C@H](NC(=O)CC[C@H](N)C(=O)O)C(=O)NCC(=O)O)cc1O
Drug metabolism [14]: metabolite_detected | Drug metabolism [20]: metabolite_detected

N[C@@H](CCC(=O)N[C@@H](CSc1cc(O)c([N+](=O)[O-])cc1[N+](=O)[O-])C(=O)NCC(=O)O)C(=O)O
Drug metabolism [1]: metabolite_detected | Drug metabolism [21]: metabolite_detected

CNc1ccc(C(=O)Oc2cc(O/N=[N+](\[O-])N(C)C)c(C#N)cc2[N+](=O)[O-])cc1
Drug metabolism [4]: metabolite_detected | Activity (HL-60 [22]): Active | IC50 (HL-60 [23]): 20 µM | K [5]: 2.1 ×10⁻³ /s | IC50 (U-937): 15 µM | Ratio [24]: 1 | Activity (HL-60 [25]): Active | Activity (HL-60 [26]): Active | Drug metabolism [27]: metabolite_detected | K [9]: 3.3 ×10⁻⁵ /s | Activity (HL-60 [28]): Active | K [10]: 2.1 ×10⁻⁴ /s

CNc1ccc(C(=O)Oc2cc(SC[C@H](NC(=O)CC[C@H](N)C(=O)O)C(=O)NCC(=O)O)c([N+](=O)[O-])cc2C#N)cc1
Drug metabolism [29]: metabolite_detected
